MC4R antagonist – blocks human MC4R cAMP signaling; P32245; MC4R-expressing cells, MTII-stimulated cAMP, LANCE TR-FRET; inhibition, % at 6.5 µM; 360,000 tested, 0.48% active; AID 540295;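 active means inhibition above its plate's cutoff, the mean of tested wells on that plate plus 3 SD, cut at about 29% in these data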;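 further: 0% = Melanotan II alone and 100% = Melanotan II plus saturating MCL0020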
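Assay system: U2OS cells stably expressing human melanocortin 4 receptor (MC4R) / Dosing: 6.5 µM / Timing: compound 30 min, challenge 1 h, detection 1 h / Measured by: Eu-cAMP/anti-cAMP TR-FRET, emission 671 nm / Replicates: singlicate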
m5-HT2A agonist – activates the mouse 5-HT2A serotonin receptor | 360,000 tested, 0.66% active | P35363 | CHO-K1 mHTR2A beta-arrestin complementation, luminescence; percent of 30 µM serotonin response | activation, % at 7.6 µM;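 active means activation above a run cutoff, the mean activation of all tested compounds plus 3 SD, cut at about 14% in these data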;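 further: 0% = plate median of compound wells and 100% = 30 µM serotonin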
Target sequence (P35363 whole entry, looked up): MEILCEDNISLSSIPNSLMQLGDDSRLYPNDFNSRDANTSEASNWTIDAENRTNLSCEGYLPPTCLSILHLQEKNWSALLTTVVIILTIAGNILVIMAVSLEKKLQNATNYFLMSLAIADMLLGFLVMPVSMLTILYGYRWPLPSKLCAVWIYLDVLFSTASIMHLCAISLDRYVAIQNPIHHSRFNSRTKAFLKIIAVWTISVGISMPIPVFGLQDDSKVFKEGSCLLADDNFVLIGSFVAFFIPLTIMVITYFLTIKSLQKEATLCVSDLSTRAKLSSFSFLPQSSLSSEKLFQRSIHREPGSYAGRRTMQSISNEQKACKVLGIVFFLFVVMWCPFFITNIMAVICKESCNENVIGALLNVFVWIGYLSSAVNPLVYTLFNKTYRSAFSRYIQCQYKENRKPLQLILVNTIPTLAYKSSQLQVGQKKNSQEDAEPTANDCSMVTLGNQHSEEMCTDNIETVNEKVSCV
EBI2 block – blocks human EBI2 receptor beta-arrestin signaling; EBI2 beta-arrestin recruitment, luminescence, 7a,25-OHC stimulated; P32249; AID 651636; 360,000 tested, 0.81% active; inhibition, % at 5 µM; in the data active means inhibition above about 38%;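 further: enzyme fragment complementation signal reports receptor beta-arrestin coupling in cells; 0% = agonist plus DMSO wells and 100% = wells without agonist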
MC4R ag barr – human MC4R agonism via beta-arrestin. U2OS MC4R beta-arrestin complementation, luminescence; percent of melanotan II response, DMSO zero. P32245. activation, % at 8.9 µM. AID 540308. 360,000 tested, 0.98% active;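 active means activation above a per-plate cutoff, the mean activation of sample wells on that plate plus 3 SD, cut at about 8% in these data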
cAMP nonselect – counter-screen for MC4R antagonists: nonselective cAMP signaling inhibitors | AID 602193 | parental U2OS, forskolin cAMP, LANCE TR-FRET | shares compounds with MC4R antagonist | inhibition, % at 6.5 µM | 1,600 tested, 26% active;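 active means mean inhibition over triplicates above the low-control well mean plus 3 SD, set per campaign, cut at about 13% in these data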;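 further: signal is single emission at 671 nm which falls as cellular cAMP rises; 0% = forskolin-stimulated wells and 100% = buffer without forskolin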
MC4R cAMP antag – human MC4R cAMP antagonism confirmation; inhibition, % at 6.5 µM; 1,600 tested, 27% active; shares compounds with MC4R antagonist; MC4R-expressing cells, MTII-stimulated cAMP, TR-FRET; in the data active means inhibition above about 29%;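 further: 0% = agonist stimulated wells alone and 100% = agonist stimulated wells plus saturating reference antagonist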
MC4R barr ag – human MC4R beta-arrestin agonism confirmation; AID 602192; activation, % at 8.9 µM; 2,400 tested, 31% active; shares compounds with MC4R ag barr; U2OS MC4R beta-arrestin recruitment, luminescence; scaled DMSO 0%, Melanotan II 100%;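 active means mean activation across replicates above the hit cutoff set in the earlier primary screen, cut at about 8% in these data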
MOR DOR agonist – OPRM1-OPRD1 heterodimer agonism counter-screen; shares compounds with MC4R ag barr; U2OS PathHunter beta-arrestin, beta-gal luminescence; percent of deltorphin B response, DMSO zero; activation, % at 9.2 µM; 2,400 tested, 5.8% active;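 active means mean activation across replicates exceeds the hit threshold derived in the earlier primary screen, cut at about 18% in these data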;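 further: 100% = deltorphin B at 0.9 µM final and 0% = DMSO alone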
OPRM1 ag – counter-screen for mouse HTR2A agonists: human mu opioid receptor agonists; activation, % at 9.3 µM; U2OS OPRM1 beta-arrestin PathHunter, luminescence; DMSO 0%, DAMGO 9.3 µM 100%; shares compounds with m5-HT2A agonist; AID 624380; 2,300 tested, 5.3% active;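 active means mean activation above the mean of DMSO-only wells plus 3 SD, cut at about 0.5% in these data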
HTR2A ag conf – mouse HTR2A agonism confirmed. 2,300 tested, 19% active. activation, % at 7.6 µM. shares compounds with m5-HT2A agonist. AID 624381. CHO-K1 PathHunter beta-arrestin recruitment, luminescence; DMSO 0%, 30 µM serotonin 100%;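 active means mean activation across triplicates above the hit threshold derived in the original primary screen, cut at about 15% in these data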
* marks the source's active call; other numbers are inactive results; nt = no result shown. Only some compounds are listed: those with a hit (about 2.8% of all), similar ones and a draw of the others.

SMILES	MC4R antagonist	m5-HT2A agonist	EBI2 block	MC4R ag barr	cAMP nonselect	MC4R cAMP antag	MC4R barr ag	MOR DOR agonist	others
COc1ccc(S(=O)(=O)N2CCN(c3ccccc3OC)CC2)cc1OC	9	1	-3	-1	nt	nt	nt	nt
Cc1cc(O)c(C(C)C)cc1C1(c2cc(C(C)C)c(O)cc2C)OC(=O)c2ccccc21	31*	0	15	19*	6	29*	8.6*	9
COc1ccc2c(Cl)c(C(=O)N/N=C/c3ccc4c(c3)OCO4)sc2c1	-4	5	3	12*	nt	nt	7	4
COc1ccc(-c2csc3nc(C)nc(N4CCCCC4)c23)cc1OC	5	-3	9	9.6*	nt	nt	-1	4
O=C(NCc1ccccc1Cl)c1csc(COCCO)n1	10	-2	0	0	nt	nt	nt	nt
O=C(Nc1ccc(C(F)(F)F)cc1[N+](=O)[O-])O[C@H]1[C@H](Cc2ccccc2)NS(=O)(=O)[C@H]2C[C@@H]3C=C[C@]12O3	9	5	-3	3	nt	nt	nt	nt
Cc1ccccc1OCC(=O)Nc1sc2c(c1C#N)CCC2	17	10	10	17*	nt	nt	2	4
COc1ccc(-c2ccc3oc(-c4ccc(OC)cc4)c(C#CCO)c3c2)cc1	14	-1	6	18*	nt	nt	15*	5
CCCCCCN[C@H]1CCC2C3CC=C4C[C@@H](O)CC[C@]4(C)C3CC[C@@]21C (stereo not given in full)	-7	0	12	-2	nt	nt	nt	nt
Cc1c(Cl)sn(-c2ccc(Cl)cc2)c1=O	73*	17*	70*	0	13	70*	nt	nt	OPRM1 ag=3.3*;HTR2A ag conf=0
CCCOc1ccc(F)cc1-c1cc(C(=O)Nc2cc(OC)ccc2OC)[nH]n1	5	-1	8	16*	nt	nt	1	11
CC1=C(C(=O)N(C(C)C)C(C)C)CC(CC(=O)NC2CCCC2)C(=O)N1CCC1=CCCCC1 (stereo not given)	nt	-5	2	nt	nt	nt	nt	nt
O=C(O)c1ccccc1Nc1cc(Cl)c2nonc2c1[N+](=O)[O-]	9	8	-7	-1	nt	nt	nt	nt
CCC(=O)N1CCN(c2cc(N3CCN(C)CC3)c(F)cc2[N+](=O)[O-])CC1	1	-3	3	-2	nt	nt	nt	nt
Cc1cc(C(=O)OC(C)C(=O)Nc2nc(-c3ccccc3)cs2)c(C)o1 (stereo not given)	6	-1	-23	3	nt	nt	nt	nt
O=C(c1ccc(-c2ccccc2)cc1)N1CCN(c2nc3ccccc3o2)CC1	4	3	8	-1	nt	nt	nt	nt
COc1ccc(F)cc1-c1cc(NC(C)=O)c2ncc(-c3cccc(C(F)(F)F)c3)n2c1	9	1	13	19*	nt	nt	15*	3
c1ccc(Nc2nnc(-c3cccc4ccccc34)o2)cc1	7	-7	3	17*	nt	nt	7	8
Oc1ccc(C(c2nnnn2CCc2ccccc2)N2CCN(c3nc4ccccc4s3)CC2)cc1 (stereo not given)	31*	22*	26	-1	2	13	nt	nt	OPRM1 ag=-1;HTR2A ag conf=-2
COc1cc(/C=C2\C(=N)N3N=C(S(C)(=O)=O)SC3=NC2=O)ccc1OCCOc1ccc(C)cc1	34*	16*	-5	0	1	-10	nt	nt	OPRM1 ag=-1;HTR2A ag conf=-2
